CRFBP-R2 agonist: CRF-BP/CRF-R2 complex agonism. HEK293 CRF-R2/CRF-BP, calcium dye fluorescence (FLIPR); percent of saturating CRF peptide response. activation, % at 13.2 µM. 350,000 compounds, 0.46% hits. AID 588473;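 active = activation of at least 50%, plus an integration ratio under a set limit after plate pattern correction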;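 also: plate controls were neutral control wells without compound for no effect and CRF at EC100 for full effect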
CRFBP-R2 block: blocks CRF-induced signaling of the CRF-BP/CRF-R2 complex. HEK293 CRF-R2/CRF-BP, CRF-induced calcium fluorescence. inhibition, % at 11.8 µM. 350,000 compounds, 0.59% hits. AID 588475;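 active = inhibition of the ligand-induced calcium signal above about 50% at the single tested concentration, limit read from the data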
Tn7 DDE FP: DD(E)-Tn7 binding inhibition, primary FP screen; P02675; 370,000 compounds, 0.13% hits; FP displacement of FITC-Tn7 peptide from fibrin DD(E); 0% = median of compound wells per plate; inhibition, % at 8.3 µM;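 active = inhibition above the mean of compounds falling within the control limits plus 3 SD of them, cut at about 14% in these data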;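 also: 0% = plate median of compound wells and 100% = 10 µM Aha-Tn7 peptide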
Target sequence (P02675 whole entry, looked up): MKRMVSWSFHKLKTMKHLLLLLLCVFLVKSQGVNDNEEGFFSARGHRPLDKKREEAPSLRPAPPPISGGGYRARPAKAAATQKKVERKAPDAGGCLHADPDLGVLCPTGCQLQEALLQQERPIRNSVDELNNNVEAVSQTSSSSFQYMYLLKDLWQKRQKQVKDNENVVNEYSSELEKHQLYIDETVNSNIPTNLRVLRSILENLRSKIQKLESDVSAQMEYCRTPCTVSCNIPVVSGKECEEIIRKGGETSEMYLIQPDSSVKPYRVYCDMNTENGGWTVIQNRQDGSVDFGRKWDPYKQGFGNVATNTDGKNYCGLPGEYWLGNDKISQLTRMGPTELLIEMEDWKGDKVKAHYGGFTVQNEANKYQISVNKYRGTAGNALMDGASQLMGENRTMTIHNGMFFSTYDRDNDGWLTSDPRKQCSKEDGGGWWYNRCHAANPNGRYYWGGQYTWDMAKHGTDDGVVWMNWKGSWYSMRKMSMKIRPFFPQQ
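Assay system: Human clot-derived fibrin DD(E) complex | Buffer or medium: Tris/NaCl/CaCl2 buffer, pH 7.8 | Repeats: One replicate per compound | Benchmarks: Aha-Tn7 high control | Measure: % inhibition scaled between sample-field median and high-control FP | Schedule: 10 min plus 3 h, room temperature | Signal: Fluorescence polarization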
RTF Ca sens act: cardiac RTF calcium sensitization. P19429+P45379. IANBD-labeled TnC RTF fluorescence at EC20 calcium; 0% EC20 calcium, 100% full calcium. activation, % at 7.2 µM. 340,000 compounds, 0.24% hits. AID 493008;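 active = activation above the mean over all tested compounds plus 3 SD, cut at about 30% in these data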;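 also: rise in fluorescence read as greater calcium sensitivity of cardiac thin filaments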
Cardiac RTF inh: cardiac RTF calcium desensitization; inhibition, % at 7.15 µM; P19429+P45379; IANBD-labeled cardiac RTF, Ca2+ fluorescence; 340,000 compounds, 0.12% hits; AID 493244;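 active = inhibition above the mean inhibition of all tested compounds plus 3 SD, cut at about 17% in these data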;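 also: assay run at fixed EC70 calcium of 1.6 mM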
Tn6 DDE FP: DD(E)-Tn6 binding inhibition, primary FP screen; Fibrin DD(E) TRITC-Tn6 fluorescence polarization displacement; inhibition, % at 8.3 µM; P02675; 370,000 compounds, 0.21% hits;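 active = inhibition above a per-campaign cutoff: mean of compounds within control limits plus 3 SD, cut at about 15% in these data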;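 also: 0% = median of all compound wells on the plate and 100% = blocking peptide control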
Starred values were filed as active, the others as inactive; · = no result given; + = active, no number. This is a sample that favours compounds with a hit; in the whole collection about 1.4% have one here.

SMILES	CRFBP-R2 agonist	CRFBP-R2 block	Tn7 DDE FP	RTF Ca sens act	Cardiac RTF inh	Tn6 DDE FP
Cc1cc(C(c2ccc(O)cc2)c2cc(C)c(O)cc2C)c(C)cc1O	69*	-65	4	-4	2	1
Cc1cc2c(cc1S(=O)(=O)CCC(=O)NC1CCCCC1C)OCC(=O)N2 (stereo not given)	83*	-87	-4	2	-2	-5
Cn1nc(-c2ccccc2)c2nc3ccccc3nc21	253	-205	2	52*	-9	-1
CCCCCCCCN1C(=O)[C@H](CC(=O)N2CCOCC2)C[C@@]2(C(=O)OC)CC(C)(C)CC=C12	·	·	-4	·	·	1
COC(C(=O)Nc1ccc(F)cc1)c1ccccc1 (stereo not given)	0	91*	2	-11	-1	8
COc1cccc(NC(=O)C2(C)CCN2CC2CCCCC2)c1 (stereo not given)	·	·	3	·	·	-3
CCN(c1ccccc1)S(=O)(=O)c1cc(NC(=O)CSc2n[nH]c(=O)[nH]c2=O)ccc1Cl	4	111*	-7	-4	-10	8
CCOC(=O)c1c(N2C(=O)Nc3ccccc3N2O)n[nH]c1-c1cccc(Cl)c1	0	68*	-3	-1	-1	-8
CCN1CC=C2C(C#N)=C(N)C(C#N)(C#N)C(c3cc(Cl)ccc3Cl)C2C1 (stereo not given)	39	-12	4	39*	-38	9
O=C1N=C(N2CCOCC2)S/C1=C/c1ccc(-c2ccccc2Cl)o1	5	-19	9	2	-1	-3
C#CCN1CC(N(C)CCOC(=O)c2cccs2)CS1(=O)=O (stereo not given)	·	·	-6	·	·	-3
Cc1ccc2c(c1)sc(C)[n+]2CCCS(=O)(=O)[O-]	0	0	3	3	-6	0
O=C(Nc1ccc2ccccc2c1)NC1CCCCN(Cc2ccc(Cl)cc2)C1=O (stereo not given)	·	·	1	·	·	2
CCN(CC)C(=O)N1CCN(C(=O)N(CC)CC)CC1	-1	17	8	5	-1	4
Cc1cccc(C)c1-n1nnnc1C(c1cccs1)N1CCN(C/C=C/c2ccccc2)CC1 (stereo not given)	·	·	1	·	·	-6
COc1ccc2c(c1)NC(=O)[C@@]2(CCN1C(=O)c2ccccc2C1=O)c1[nH]c2ccccc2c1CCN1C(=O)c2ccccc2C1=O	·	·	0	·	·	0
CCc1nc(NCc2ccccc2)c(C#N)c2c1CCCC2	0	-14	-1	-2	-19	7
COc1ccc(/C=N/Nc2ccc([N+](=O)[O-])cc2S(=O)(=O)N2CCN(C)CC2)cc1	56*	-52	0	4	-3	11
CCNC(=O)C1(C)CCN(C(=O)c2ccc(OC)cc2)C1 (stereo not given)	·	·	-6	·	·	5
COc1ccc(-n2c(=O)c(CCC(=O)N3CCN(c4cccc(OC)c4)CC3)nc3ccccc32)cc1	2	13	-1	·	·	0
CN(C)c1ccc(NC2=C(Cl)C(=O)c3ccccc3C2=O)cc1	0	75*	-1	-2	3	-1
O=C(c1ccc(F)cc1Cl)N(Cc1ccco1)C1CCS(=O)(=O)C1 (stereo not given)	0	75*	1	4	-7	1
COc1ccc2c(c1)c(/C=C/c1cc[n+](C)cc1)cn2C	30	-4	-21	75*	-77	-6
COc1cccc2c1C(=O)c1c(O)c3c(c(O)c1C2=O)C[C@@](O)(C(=O)CO)C[C@@H]3OC1CC(N)C(O)C(C)O1 (stereo not given in full)	74*	-124	13	115*	-176	+
CCc1ccc(/C=C2\SC(=S)N(CCCC(=O)Nc3ccccn3)C2=O)cc1	24	-34	6	37*	1	-3
SMILES	CRFBP-R2 agonist	CRFBP-R2 block	Tn7 DDE FP	RTF Ca sens act	Cardiac RTF inh	Tn6 DDE FP
Cc1ccc2nc(/C(C#N)=C\c3ccc([N+](=O)[O-])o3)[nH]c2c1	55*	-98	8	-2	-4	-3
COc1cc(/C=C/C(O)=C/C(=O)/C=C/c2ccc(O)cc2)ccc1O	113*	-60	-11	28	-99	-12
CCc1nn2c(=O)cc(COc3ccc(/C=C4\C(=N)N5N=C(CC(C)C)SC5=NC4=O)cc3)nc2s1	-1	6	·	·	·	·
COC(=O)c1cc(OC)c(OC)cc1NC(=O)C(C)Sc1ccc(C)cc1 (stereo not given)	-1	50*	-2	3	-6	-4
COc1ccc(CN2CC(=O)N(c3cccc(Cl)c3)C2=S)cc1OC	1	90*	-2	-1	2	-1
COC(=O)[C@]12C[C@H](CC(=O)NCc3ccccc3)C(=O)N(Cc3ccco3)C1=C[C@H](C1CCCC1)O[C@@H]2C	·	·	-5	·	·	10
COc1ccc(S(=O)(=O)N2CCCCCC2)cc1C(=O)N(C)Cc1ccc(C(C)(C)C)cc1	2	78*	1	3	-5	-1
CCn1nc(C)c(NC(=O)c2ccc(Cl)cc2)c1C	0	-11	-5	-1	-3	-2
C=CCN1C=CC(=CC=C(C#N)C#N)C=C1	67*	-54	-12	44*	-46	-6
O=C(NNC(=S)Nc1cccc(C(F)(F)F)c1)c1ccc(Cl)cc1Cl	54*	27	-5	-5	-2	1
CC(=O)c1sc2nc(-c3cccs3)cc(C(F)(F)F)c2c1N	113*	-54	1	17	-26	12
C/C(=N/NC(=O)c1ccoc1C)c1cccs1	·	·	-7	·	·	-7
CC(CCC(C)C(C)(C)C)[C@@H]1CC[C@H]2C3C[C@H](OS(O)(=S)=S)[C@H]4C[C@H](OS(O)(=S)=S)[C@@H](OS(O)(=S)=S)C[C@]4(C)[C@H]3CC[C@]12C (stereo not given in full) (tested in a mixture with another compound)	55*	30	·	-23	56*	·
CN1CCc2c(sc3c2C(=O)NC(c2ccccc2)N3)C1 (stereo not given)	27	-15	3	12	-18	3
O=C(Nc1ccc(OCC(F)(F)C(F)F)c(C(F)(F)F)c1)c1ccccc1	1	1	8	-14	-5	-2
O=S(=O)(CC1NCc2cc(F)ccc21)NCCc1ccccc1 (stereo not given)	·	·	-3	·	·	-7
CCN(CC(=O)Nc1c(F)cccc1F)C(=O)c1ccc2c(=O)n3c(nc2c1)CCC3	-1	104*	2	-1	-3	5
COC(=O)[C@@]12CCCCC3=C1N(CCC3)C(=O)[C@H]2CC(=O)N1CCN(C(=O)c2ccco2)CC1	·	·	2	·	·	-1
COc1cc(OC)c(NC(=O)c2cc3ccccc3cc2O)cc1Cl	5	-12	3	32*	3	-12
COc1cccc(-c2oc3c(c2C(=O)OCCN(C)C)C(O)CCC3)c1 (stereo not given)	·	·	5	·	·	-4
CC(Oc1ccc(C(=O)c2ccccc2)cc1)C(=O)Nc1ccc(S(N)(=O)=O)cc1 (stereo not given)	61*	-57	-7	-1	-1	-3
CCS(=O)(=O)C1=NN2C(=N)/C(=C\c3ccc(OCCOc4cccc(OC)c4)c(OC)c3)C(=O)N=C2S1	0	53*	2	-6	0	-5
O=[N+]([O-])c1c(Nc2ccccn2)cc(Cl)c2nonc12	-2	26	1	33*	3	10
Cc1cccc(CN2CCN(C3CN(Cc4cn(Cc5ccc(Cl)cc5)nn4)S(=O)(=O)C3)CC2)c1 (stereo not given)	·	·	1	·	·	-4
COc1ccc(CNC(=O)C2CCN(S(=O)(=O)c3ccc(N4CCCC4=O)cc3)CC2)cc1	-1	-14	-4	·	·	1
O=C(Nc1cccc(Cl)c1Cl)c1csc([C@H]2C[C@H](O)[C@@H](CO)O2)n1	·	·	-2	·	·	-1

Bioassay records deposited in PubChem by several laboratories.
